From ChEMBL document CHEMBL1154379, “Soluble polyphenols: synthesis and bioavailability of 3,4',5-tri(alpha-D-glucose-3-O-succinyl) resveratrol” (Bioorg Med Chem Lett, 2009)
Converted amounts (≈) assume the structure as drawn.

How the values were obtained:
Rattus norvegicus [1] = test: AUC in intragastrically dosed rat assessed as resveratrol glucuronide level at 0.09 mmol/kg after 10 mins; assay type: ADME, organism-based, Plasma; design: time < 0.166667 hr, dose 0.09 mmol/kg, route intragastric; conditions: in vivo, po
Method in brief: (§1)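 Rats received intragastric doses, with the same animals given both resveratrol and the derivative to limit individual variability. Blood was sampled over time. Circulating resveratrol and its sulfate and glucuronide conjugates were identified by HPLC–UV at 320 nm and LC–MS against synthesized phase II metabolite standards, confirmed by enzymatic treatment. Cmax and AUC were taken from concentration–time curves.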

[2] = Chemical stability in 1N HCl solution assessed as compound remaining at 37degC; assay type: physicochemical; conditions: buffer
Method in brief: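 The compound was incubated in 1 N HCl at 37 °C for 6 h and analysed by LC–MS. The amount remaining is expressed as % of the initial molar amount.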

Rattus norvegicus [3] = test: AUC in intragastrically dosed rat assessed as total metabolite level at 0.09 mmol/kg after 10 mins; assay type: ADME, organism-based, Plasma; design: dose 0.09 mmol/kg, time < 0.166667 hr, route intragastric; conditions: in vivo, po; method in brief: as §1
[4] = Solubility in water at room temperature; assay type: physicochemical
Rattus norvegicus [5] = test: AUC in intragastrically dosed rat assessed as resveratrol disulfate level at 0.09 mmol/kg after 10 mins; assay type: ADME, organism-based, Plasma; design: time < 0.166667 hr, dose 0.09 mmol/kg, route intragastric; conditions: in vivo, po; method in brief: as §1
Rattus norvegicus [6] = test: AUC in intragastrically dosed rat assessed as resveratrol sulfate level at 0.09 mmol/kg after 10 mins; assay type: ADME, organism-based, Plasma; design: dose 0.09 mmol/kg, time < 0.166667 hr, route intragastric; conditions: in vivo, po; method in brief: as §1
Rattus norvegicus [7] = test: AUC in intragastrically dosed rat assessed as resveratrol level at 0.09 mmol/kg after 10 mins; assay type: ADME, organism-based, Plasma; design: time < 0.166667 hr, dose 0.09 mmol/kg, route intragastric; conditions: in vivo, po; method in brief: as §1
[8] = Cmax in intragastrically dosed rat at 0.09 mmol/kg after 10 mins; assay type: ADME, organism-based; design: dose 0.09 mmol/kg, route intragastric; conditions: in vivo, po
Method in brief: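 Rats dosed intragastrically, with the same animals receiving both resveratrol and the glucosylsuccinyl derivative. Blood was sampled over time. Circulating species were identified by HPLC-UV at 320 nm and LC–MS against synthesized phase II metabolite standards (sulfates, glucuronides), with confirmation by enzymatic treatment. Cmax was read from concentration–time curves.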

[9] = Solubility in pH 9 buffer; assay type: physicochemical

SMILES | AUC (Rattus norvegicus [1]) | Stability [2] | AUC (Rattus norvegicus [3]) | solubility [4] | AUC (Rattus norvegicus [5]) | AUC (Rattus norvegicus [6]) | AUC (Rattus norvegicus [7]) | Cmax [8] | solubility [9]
O=C(CCC(=O)O[C@@H]1[C@@H](O)[C@@H](O)O[C@H](CO)[C@H]1O)Oc1ccc(/C=C/c2cc(OC(=O)CCC(=O)O[C@@H]3[C@@H](O)[C@@H](O)O[C@H](CO)[C@H]3O)cc(OC(=O)CCC(=O)O[C@@H]3[C@@H](O)[C@@H](O)O[C@H](CO)[C@H]3O)c2)cc1 | 21.2 µM·h | 80% | 51.8 µM·h | 90 mg/mL (≈ 88.7 mM) | 27 µM·h | 3.5 µM·h | 0.2 µM·h |  | 
Oc1ccc(/C=C/c2cc(O)cc(O)c2)cc1 [RESVERATROL] | 35.5 µM·h |  | 53.4 µM·h |  | 14.4 µM·h | 2.4 µM·h | 1.1 µM·h | 1200 nM | 
C[C@@H]1O[C@@H](OC[C@H]2O[C@@H](Oc3c(-c4ccc(O)c(O)c4)oc4cc(O)cc(O)c4c3=O)[C@H](O)[C@@H](O)[C@@H]2O)[C@H](O)[C@H](O)[C@H]1O [RUTIN] |  |  |  |  |  |  |  |  | 2.3 mg/mL (≈ 3.77 mM)
